One experiment has as its system MOLT-4. The experiment is described as follows: Evaluated for the inhibition of tumor cell growth of Human T-Lymphocyte cells (Molt4/C8). Format: functional, cell-based. The gist of the method:
(§1)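 Proliferation of the murine (L1210/0, FM3A/0) and human T-lymphoblast (Molt4/C8, CEM/0) lines was measured following the procedure originally described for mouse L1210 cells. IC50 is the concentration, in µg/mL, that inhibits tumour cell proliferation by 50%.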

The next experiment relates to FM3A. In words: Evaluated for the inhibition of tumor cell growth of murine mammary carcinoma malignant tumor cell line (FM3A/0). Format: functional, cell-based. To be noted: Mus musculus. Put shortly:
as §1

The test system of the next experiment is L1210. In words: Evaluated for the inhibition of tumor cell growth of murine leukemia malignant tumor cell line (L1210/0). Format: functional, cell-based. To be noted: Mus musculus. The gist of the method: as §1
Experiment [1] deals with HEL. In words: Evaluated for minimum cytotoxic concentration that causes a microscopically detectable alteration of normal HEL cell morphology. Particulars: Homo sapiens. Format: functional. Put shortly: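 HEL fibroblast cultures were examined by microscope. MCC is the lowest concentration, in µg/mL, that causes a detectable change in normal cell morphology.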
Experiment [2] relates to HEL. The experiment is described as follows: Evaluated for cytotoxic concentration required to reduce normal human embryonic lung (fibroblast) (HEL) cell growth by 50%. Format: functional. The gist of the method: (§2)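 Normal human embryonic lung fibroblasts (HEL) were grown with compound. CC50 is the concentration, in µg/mL, that reduces HEL cell growth by 50%.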
The next experiment deals with CCRF-CEM. In words: Evaluated for the inhibition of tumor cell growth of Human T-Lymphocyte cells (CEM/0). Format: functional, cell-based. Put shortly: as §1
The test system of experiment [3] is HEL. In words: Evaluated for cytotoxic concentration required to reduce normal human embryonic lung (fibroblast) HEL cell growth by 50%. Format: functional. Put shortly: as §2
A further experiment relates to MEF. The experiment is described as follows: Evaluated for cytotoxicity against murine embryo fibroblasts (MEF). Format: functional, Mus musculus. Put shortly:
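Murine embryo fibroblasts (MEF) were tested for inhibition of proliferation following the method originally described for mouse L1210 cells. Values are given as cytotoxic concentrations in µg/mL.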

Values after ≈ are worked out from the molar mass of the structure shown. A value given as a limit tells only on which side of the number the result lay.

`O=C1OC(C(O)Cn2cc(C(F)(F)F)c(=O)[nH]c2=O)C(OCc2ccccc2)=C1OCc1ccccc1` (stereo not drawn): the IC50 in the experiment on MOLT-4 is 47.4 µg/mL (≈ 91.4 µM); in the experiment with FM3A it was 38.4 µg/mL (≈ 74.1 µM); with L1210, 26 µg/mL (≈ 50.2 µM); in the experiment on CCRF-CEM, 19 µg/mL (≈ 36.6 µM). Moreover, in the experiment with HEL [1], the MCC turned out to be 50 µg/mL. In addition, in the experiment on HEL [2], the CC50 came out at 31.7 µg/mL (≈ 61.1 µM).
Consider `O=C1OC(C(O)Cn2cc(F)c(=O)[nH]c2=O)C(OCc2ccccc2)=C1OCc1ccccc1` (stereo not drawn), for which the IC50 in the experiment with MOLT-4 is 81.2 µg/mL (≈ 173 µM); with FM3A, 52.2 µg/mL (≈ 111 µM); with L1210, 65.6 µg/mL (≈ 140 µM); in the experiment with CCRF-CEM, 74 µg/mL (≈ 158 µM). In the experiment with HEL [3], this molecule registered a cytotoxic concentration (CC50) of 33.4 µg/mL (≈ 71.3 µM). In addition, in the experiment on HEL [1], the MCC was found to be 50 µg/mL.
As to `O=C1O/C(=C\Cn2cc(F)c(=O)[nH]c2=O)C(O)=C1O`, the half-inhibitory concentration (IC50) in the experiment with MOLT-4 amounted to 31.8 µg/mL (≈ 118 µM); with FM3A it was 0.78 µg/mL (≈ 2.89 µM); in the experiment with L1210 it was 1.4 µg/mL (≈ 5.18 µM); with CCRF-CEM, 20.9 µg/mL (≈ 77.4 µM). In the experiment with MEF, this molecule gave a Cytotoxicity of 0.92 µg/mL. The molecule further registered an MCC with HEL [1] of more than 50 µg/mL. The half-maximal cytotoxic concentration (CC50) in the experiment on HEL [2] was found to be 23 µg/mL (≈ 85.1 µM).
Regarding `O=C1O/C(=C\Cn2ccc(=O)[nH]c2=O)C(O)=C1O`, the IC50 in the experiment on MOLT-4, in the experiment with FM3A, in the experiment with L1210 and with CCRF-CEM was more than 200 µg/mL each time. In the experiment with HEL [1], this molecule showed an MCC of more than 50 µg/mL. The molecule further registered a 50% cytotoxic concentration (CC50) with HEL [2] of more than 50 µg/mL.
On to `O=C1OC(C(O)Cn2ccc(=O)[nH]c2=O)C(OCc2ccccc2)=C1OCc1ccccc1` (stereo not drawn), for which the IC50 in the experiment on MOLT-4 amounted to 67.8 µg/mL (≈ 151 µM); in the experiment with FM3A, 74.1 µg/mL (≈ 165 µM); with L1210, 70.8 µg/mL (≈ 157 µM); in the experiment on CCRF-CEM, 68.6 µg/mL (≈ 152 µM). This molecule also came in with a CC50 in the experiment on HEL [3] of more than 50 µg/mL. In the experiment on HEL [1], this molecule had an MCC of more than 50 µg/mL.
For `O=C1O/C(=C\Cn2ccc(=O)[nH]c2=O)C(OCc2ccccc2)=C1O`, the IC50 with MOLT-4, with FM3A, in the experiment on L1210 and with CCRF-CEM was more than 200 µg/mL throughout. The molecule also had an MCC with HEL [1] of more than 50 µg/mL. Besides, in the experiment on HEL [2], the half-maximal cytotoxic concentration (CC50) is more than 50 µg/mL.
Take `O=C1O/C(=C\Cn2cc(C(F)(F)F)c(=O)[nH]c2=O)C(O)=C1O`: the IC50 in the experiment with MOLT-4 is more than 200 µg/mL; in the experiment on FM3A, 162 µg/mL (≈ 506 µM); in the experiment with L1210, 76.1 µg/mL (≈ 238 µM); in the experiment on CCRF-CEM it was more than 200 µg/mL. The same molecule yielded an MCC in the experiment with HEL [1] of more than 50 µg/mL. In the experiment with HEL [2], this molecule had a CC50 of more than 50 µg/mL.
Consider `O=c1[nH]c(=O)n([C@H]2C[C@H](O)[C@@H](CO)O2)cc1F` [FLOXURIDINE], for which the IC50 is 2.6 µg/mL (≈ 10.6 µM) with MOLT-4, 0.0008 µg/mL (≈ 0.00325 µM) with FM3A, 0.0003 µg/mL (≈ 0.00122 µM) in the experiment on L1210 and 0.003 µg/mL (≈ 0.0122 µM) in the experiment on CCRF-CEM. The molecule also displayed a Cytotoxicity in the experiment on MEF of 0.0001 µg/mL.
Turning to `O=c1[nH]cc(F)c(=O)[nH]1` [FLUOROURACIL], the IC50 was 2.9 µg/mL (≈ 22.3 µM) in the experiment with MOLT-4, 0.02 µg/mL (≈ 0.154 µM) in the experiment with FM3A, 0.04 µg/mL (≈ 0.308 µM) in the experiment on L1210 and 1.2 µg/mL (≈ 9.23 µM) with CCRF-CEM. This molecule gave a Cytotoxicity with MEF of 0.2 µg/mL.

For the origin of these results see ChEMBL document CHEMBL1133596, “Synthesis and antitumor activities of novel pyrimidine derivatives of 2,3-O,O-dibenzyl-6-deoxy-L-ascorbic acid and 4,5-didehydro-5,6- dideoxy-L-ascorbic acid” (J Med Chem, 2000).
